From ChEMBL document CHEMBL1134335, “Structure-activity relationships of pyridoxal phosphate derivatives as potent and selective antagonists of P2X1 receptors” (J Med Chem, 2001)
pIC50: −log10 of the molar value. The source made the active and inactive calls. The rule behind the calls is not given here.

Columns and labels:
[1] = molecular target: T1, P2X purinoceptor 7 (Homo sapiens) (UniProt Q99572); assay: Percentage inhibition of ATP-induced K+ efflux (cation free) in adherent HEK293 cells expressing human P2X7 receptor; format: functional, cell-based; settings: concentration not given here
T1 sequence (whole entry): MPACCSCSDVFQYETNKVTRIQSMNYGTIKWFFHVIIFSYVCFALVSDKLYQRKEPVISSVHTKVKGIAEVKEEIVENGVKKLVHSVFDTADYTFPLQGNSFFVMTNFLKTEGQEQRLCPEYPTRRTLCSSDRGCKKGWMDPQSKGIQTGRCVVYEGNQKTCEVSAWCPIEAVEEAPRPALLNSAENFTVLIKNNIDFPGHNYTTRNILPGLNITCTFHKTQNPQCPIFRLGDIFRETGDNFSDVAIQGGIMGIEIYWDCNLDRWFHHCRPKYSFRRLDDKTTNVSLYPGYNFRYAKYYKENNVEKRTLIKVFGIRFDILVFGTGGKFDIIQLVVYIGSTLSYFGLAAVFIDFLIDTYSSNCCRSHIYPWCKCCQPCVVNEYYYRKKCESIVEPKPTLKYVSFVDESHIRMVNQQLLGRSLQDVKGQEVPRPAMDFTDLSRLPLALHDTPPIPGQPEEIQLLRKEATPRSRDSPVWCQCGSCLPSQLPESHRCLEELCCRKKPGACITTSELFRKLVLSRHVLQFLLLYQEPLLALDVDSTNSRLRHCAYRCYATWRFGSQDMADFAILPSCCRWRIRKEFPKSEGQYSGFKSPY
In short: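 Adherent HEK293 cells stably expressing human P2X7, in divalent cation-free saline (no added MgCl₂ or CaCl₂; pH 7.5). Pretreated with 30 µM compound, then 3 mM ATP for 10 min at 37 °C. Residual cell K⁺ was extracted in 10% HNO₃ for 2 h and measured by atomic absorbance against untreated cells. n=3, each in duplicate.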

[2] = molecular target: P2Y purinoceptor 1 (Meleagris gallopavo) (UniProt P49652); assay: Inhibition of 10 nM 2-MeS-ADP-stimulated phospholipase C in turkey erythrocyte membranes using [3H]inositol; IA means inactive; format: functional, cell membranes
Sequence of P2Y purinoceptor 1 (Meleagris gallopavo) (P49652 whole entry): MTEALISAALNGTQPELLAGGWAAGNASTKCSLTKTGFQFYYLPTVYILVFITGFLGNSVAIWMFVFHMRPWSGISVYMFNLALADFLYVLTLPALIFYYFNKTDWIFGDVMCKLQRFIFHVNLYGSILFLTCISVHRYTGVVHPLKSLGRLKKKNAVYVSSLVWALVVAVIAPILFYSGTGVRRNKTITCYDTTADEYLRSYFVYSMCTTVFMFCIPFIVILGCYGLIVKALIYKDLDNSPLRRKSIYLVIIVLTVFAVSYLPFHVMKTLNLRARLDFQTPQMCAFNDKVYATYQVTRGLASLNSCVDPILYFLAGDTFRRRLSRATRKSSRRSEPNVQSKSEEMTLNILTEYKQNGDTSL
In short: (§1)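 Turkey erythrocytes labelled 18-24 h at 37 °C with 2-[³H]myo-inositol in inositol-free DMEM, then lysed hypotonically (5 mM sodium phosphate pH 7.4, 5 mM MgCl₂, 1 mM EGTA) to make ghosts. Ghosts were incubated 5 min at 30 °C in pH 7.0 Hepes/KCl buffer with 1 µM GTPγS and 10 nM 2-MeSADP. Total [³H]inositol phosphates were measured by anion-exchange chromatography; 3-8 independent determinations.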

[3] = molecular target: T1, P2X purinoceptor 7 (Homo sapiens); assay: Percent inhibition of ATP-induced K+ efflux (ethidium influx) in suspended HEK293 cells expressing human P2X7 receptor; format: functional, cell-based; settings: concentration not given here
In short: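 Trypsinised HEK293 cells stably expressing human P2X7 were suspended in divalent cation-free saline in a stirred cuvette at 37 °C with 20 µM ethidium bromide. Cells were treated with 30 µM compound, then 300 µM ATP.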

[4] = molecular target: T1, P2X purinoceptor 7 (Homo sapiens); assay: Percent inhibition of ATP-induced K+ efflux (with cations) in adherent HEK293 cells expressing human P2X7 receptor; format: functional, cell-based; settings: concentration not given here
In short: (§2)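 Adherent HEK293 cells stably expressing human P2X7, grown to 90% confluence, in saline with 1 mM MgCl₂ and 1.5 mM CaCl₂ (pH 7.5). Pretreated with 30 µM compound, then 3 mM ATP for 10 min at 37 °C. Cell K⁺ was extracted in 10% HNO₃ for 2 h and read by atomic absorbance relative to untreated cells. n=3, each in duplicate.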

[5] = molecular target: T2, P2X purinoceptor 2 (Rattus norvegicus) (UniProt P49653); assay: Inhibition of inward ion current elicited by ATP at P2X2 receptor expressed in Xenopus oocytes; IA means inactive; format: functional, cell-based; settings: Oocyte
T2 sequence (whole entry): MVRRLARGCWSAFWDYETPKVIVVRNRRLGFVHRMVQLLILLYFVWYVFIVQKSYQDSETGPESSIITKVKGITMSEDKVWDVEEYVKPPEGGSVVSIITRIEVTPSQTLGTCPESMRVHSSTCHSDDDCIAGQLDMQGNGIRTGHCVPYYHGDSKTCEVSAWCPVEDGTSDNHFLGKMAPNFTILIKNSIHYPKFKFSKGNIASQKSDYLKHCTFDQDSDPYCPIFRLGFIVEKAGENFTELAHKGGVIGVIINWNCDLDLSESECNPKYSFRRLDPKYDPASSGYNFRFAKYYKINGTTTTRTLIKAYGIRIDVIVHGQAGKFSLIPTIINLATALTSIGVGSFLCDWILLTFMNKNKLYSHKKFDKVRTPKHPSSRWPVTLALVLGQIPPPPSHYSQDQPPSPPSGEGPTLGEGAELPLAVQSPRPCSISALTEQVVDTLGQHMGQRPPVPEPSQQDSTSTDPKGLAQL

[6] = molecular target: T3, P2X purinoceptor 3 (Rattus norvegicus) (UniProt P49654); assay: Inhibition of inward ion current elicited by ATP at P2X3 receptor expressed in Xenopus oocytes; IA means inactive; format: functional, cell-based; settings: Oocyte
T3 sequence (whole entry): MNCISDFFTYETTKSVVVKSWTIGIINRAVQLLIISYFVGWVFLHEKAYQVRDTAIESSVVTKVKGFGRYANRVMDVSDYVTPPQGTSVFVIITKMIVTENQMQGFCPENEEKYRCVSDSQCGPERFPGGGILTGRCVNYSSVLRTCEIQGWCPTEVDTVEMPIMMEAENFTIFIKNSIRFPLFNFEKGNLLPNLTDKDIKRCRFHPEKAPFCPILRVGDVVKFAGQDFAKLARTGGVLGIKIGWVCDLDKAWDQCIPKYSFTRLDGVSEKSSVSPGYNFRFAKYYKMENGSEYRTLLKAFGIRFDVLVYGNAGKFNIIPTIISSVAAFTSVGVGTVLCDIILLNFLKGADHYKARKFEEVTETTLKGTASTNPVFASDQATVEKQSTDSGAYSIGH

[7] = molecular target: T4, P2X purinoceptor 1 (Rattus norvegicus) (UniProt P47824); assay: Inhibition of inward ion current elicited by ATP at P2X1 receptor expressed in Xenopus oocytes; IA means inactive; format: functional, cell-based; settings: Oocyte
T4 sequence (whole entry): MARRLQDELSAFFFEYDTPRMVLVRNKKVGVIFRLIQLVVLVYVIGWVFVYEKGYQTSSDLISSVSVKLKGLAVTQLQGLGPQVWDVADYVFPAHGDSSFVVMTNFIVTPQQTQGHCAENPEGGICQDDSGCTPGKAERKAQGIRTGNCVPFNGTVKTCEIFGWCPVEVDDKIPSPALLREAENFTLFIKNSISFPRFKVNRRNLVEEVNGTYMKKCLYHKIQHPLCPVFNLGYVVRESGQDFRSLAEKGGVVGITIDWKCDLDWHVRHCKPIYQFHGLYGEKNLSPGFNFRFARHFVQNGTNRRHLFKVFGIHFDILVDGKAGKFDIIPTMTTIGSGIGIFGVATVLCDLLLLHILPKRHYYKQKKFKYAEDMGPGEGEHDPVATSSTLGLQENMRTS

[8] = molecular target: T4, P2X purinoceptor 1 (Rattus norvegicus); assay: Inhibition of inward ion current elicited by ATP at P2X1 receptor expressed in Xenopus oocytes at 10 uM; format: functional, cell-based; settings: Oocyte
[9] = molecular target: T5, P2X purinoceptor 2 (Rattus norvegicus, UniProt P49653); assay: Inhibition of inward ion current elicited by ATP at P2X2 receptor expressed in Xenopus oocytes; format: functional, cell-based, Oocyte
T5 sequence (P49653 whole entry): T2 sequence (whole entry)

[10] = molecular target: T6, P2X purinoceptor 1 (Rattus norvegicus, UniProt P47824); assay: Inhibition of inward ion current elicited by ATP at P2X1 receptor expressed in Xenopus oocytes; format: functional, cell-based, Oocyte
T6 sequence (P47824 whole entry): T4 sequence (whole entry)

[11] = molecular target: P2Y purinoceptor 1 (Meleagris gallopavo, UniProt P49652); assay: Inhibition of 10 nM 2-MeS-ADP-stimulated phospholipase C in turkey erythrocyte membranes using [3H]inositol; format: functional, cell membranes; in short: as §1
Sequence of P2Y purinoceptor 1 (P49652 whole entry): as the sequence (P49652 whole entry) above

[12] = molecular target: T1, P2X purinoceptor 7 (Homo sapiens); assay: Inhibition of ATP-induced K+ efflux (with cations) in adherent HEK293 cells expressing human P2X7 receptor; format: functional, cell-based; settings: concentration not given here; in short: as §2
[13] = molecular target: T7, P2X purinoceptor 3 (Rattus norvegicus, UniProt P49654); assay: Inhibition of inward ion current elicited by ATP was determined at recombinant P2X3 receptor expressed in Xenopus oocytes; format: functional, cell-based, Oocyte
T7 sequence (P49654 whole entry): T3 sequence (whole entry)

[14] = molecular target: T3, P2X purinoceptor 3 (Rattus norvegicus); assay: Inhibition of inward ion current elicited by ATP at recombinant P2X3 receptor expressed in Xenopus oocytes at 10 uM; format: functional, cell-based; settings: Oocyte

`Cc1nc(/N=N/c2cc(S(=O)(=O)O)ccc2S(=O)(=O)O)c2c(c1O)COP(=O)(O)OC2` was tested, and the inhibition [1] was -5%, the Inhibition activity [2] was “inactive” and the inhibition [3] was 17%. For the same compound, the inhibition [4] was -1% and the IA [5] was “inactive”.

With `Cc1ncc2c(c1O)COP(=O)(O)OC2` the IA [6] was “inactive”, the Inhibition activity [2] was “inactive” and the IA [5] was “inactive”.

With `Cc1nc(/N=N/c2ccccc2)c2c(c1O)COP(=O)(O)OC2` the Inhibition activity [2] was “inactive” and the IA [7] was “inactive”.

Work on `Cc1nc(/N=N/c2ccc(C(=O)O)cc2)c2c(c1O)COP(=O)(O)OC2` yielded an inhibition [8] of 39%.

`Cc1nc(/N=N/c2cc(S(=O)(=O)O)ccc2S(=O)(=O)O)c(COP(=O)(O)O)c(C=O)c1O` [ISOPPADS] gave an inhibition [1] of 67%, a pIC50 [9] of 6.40 and a pIC50 [10] of 7.37. For the same compound, the inhibition [3] was 100%, the pIC50 [11] was 4.67 and the inhibition [12] was 81%.

In the case of `Cc1nc(/N=N/c2ccccc2)c(COP(=O)(O)O)c(COP(=O)(O)O)c1O`, the inhibition [8] was 50% and the pIC50 [11] was under 4.00.

In the case of `Cc1nc(/N=N/c2ccc(C(=O)O)cc2)c(COP(=O)(O)O)c(C=O)c1O`, the pIC50 [13] was 6.85, the pIC50 [9] was 4.92 and the pIC50 [10] was 8.03. For the same compound, the pIC50 [11] was 4.00.

`Cc1nc(/N=N/c2ccc(C(=O)O)cc2)c(CP(=O)(O)O)c(C=O)c1O` was tested, and the pIC50 [13] was 6.89, the pIC50 [9] was 6.82 and the pIC50 [10] was 8.09.

In the case of `CC(=O)Oc1c(C)nc(/N=N/c2cc(S(=O)(=O)O)ccc2S(=O)(=O)O)c2c1COP(=O)(O)OC2`, the IA [7] was “inactive”.

With `Cc1nc(/N=N/c2ccc(P(=O)(O)O)cc2)c(CP(=O)(O)O)c(C=O)c1O` the pIC50 [13] was 7.44, the pIC50 [9] was 6.02 and the pIC50 [10] was 7.92. For the same compound, the pIC50 [11] was 4.57.

Work on `Cc1nc(/N=N/c2cc(S(=O)(=O)O)ccc2Cl)c(COP(=O)(O)O)c(COP(=O)(O)O)c1O` yielded an inhibition [1] of -5%, an inhibition [14] of 30% and an inhibition [8] of 78%. It also gave an inhibition [3] of 12%, an inhibition [4] of -1% and a pIC50 [11] of 4.00.
